Assay results of several laboratories.
Lines come from different studies, so protocols differ.
Target: Dual specificity mitogen-activated protein kinase kinase 4 (MAP2K4, Homo sapiens, UniProt P45985)
Residues used in one study (P45985 1-399): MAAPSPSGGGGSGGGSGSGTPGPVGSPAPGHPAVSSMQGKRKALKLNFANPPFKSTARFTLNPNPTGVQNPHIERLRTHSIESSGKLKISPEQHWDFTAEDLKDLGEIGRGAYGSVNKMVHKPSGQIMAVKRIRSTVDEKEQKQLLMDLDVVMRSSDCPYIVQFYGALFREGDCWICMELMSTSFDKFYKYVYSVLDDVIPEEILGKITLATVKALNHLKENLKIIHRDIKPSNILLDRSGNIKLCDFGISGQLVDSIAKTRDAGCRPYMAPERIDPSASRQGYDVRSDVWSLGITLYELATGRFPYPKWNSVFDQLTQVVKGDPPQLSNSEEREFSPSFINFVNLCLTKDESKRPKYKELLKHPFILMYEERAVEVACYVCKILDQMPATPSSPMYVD

| Compound | assay | conditions | remaining binding [%] |
| --- | --- | --- | --- |
| CC1CCCN1c1nccc(-c2cnn3ncccc23)n1 (stereo not drawn) | binding | 1 µM | 100 |
| CO[C@H]1CC[C@H](CNc2ccc(S(=O)(=O)NC(=O)c3ccc(N4CCN(CC5=C(c6ccc(Cl)cc6)CC(C)(C)CC5)CC4)cc3Oc3cnc4[nH]ccc4c3)cc2[N+](=O)[O-])CC1 | cell-free assay, competition with immobilised ligand | 1 µM | 98 |
| O=C(c1ccc(Nc2ncc(Cl)c(-c3cc4ccccc4s3)n2)cc1)N1CCC(N2CCCC2)CC1 | binding, competition with immobilised ligand | 1 µM | 69 |
| C[C@@H](c1ccc(-n2cnc3c(N)ncnc32)cc1)N1CCc2nn(C)c(Cc3ccccc3)c2C1=O | binding, competition with immobilised ligand | 0.1 µM | 57 |
| COc1cc(-c2cn(C3CCc4ccccc4N(CC(F)(F)F)C3=O)nn2)ccc1-n1ccc(C)n1 (stereo not drawn) | cell-free assay, competition with immobilised ligand | 1 µM | 100 |
| O=C(c1ccc(Nc2ncc(Cl)c(-c3ccc(Cl)s3)n2)cc1)N1CCC(N2CCCC2)CC1 | binding, competition with immobilised ligand | 1 µM | 42 |
| Cc1cc(C)c(-n2ccn3nc(-c4cccnc4)cc23)cc1NC(=O)c1cc(C#N)cc(S(F)(F)(F)(F)F)c1 | cell-free assay, competition with immobilised ligand | 0.1 µM | 74.7 |
| CN(C)c1nccc(-c2cnn3ncccc23)n1 | binding | 1 µM | 81 |
| O=C(c1ccc(Nc2nccc(-c3cc4ccccc4s3)n2)cc1)N1CCC(N2CCCC2)CC1 | binding, competition with immobilised ligand | 1 µM | 78 |
| O=C(Nc1c[nH]nc1C(=O)NC1CCNCC1)c1cc(F)cc(F)c1 | binding, competition with immobilised ligand | 1 µM | 94 |
| Cn1cc(Cl)c2c(Oc3c(F)cc(Nc4cc(Cl)nc(N)n4)cc3F)ccnc21 | cell-free assay, competition with immobilised ligand | 0.1 µM | 80 |
| FC(F)(F)Oc1cccc(-c2cnc3ccc(-c4ccncc4)nn23)c1 | cell-free assay, competition with immobilised ligand | 5 µM | 69 |
| CS(=O)(=O)N1CCCC(NC(=O)[C@H](CCC2CCCCC2)NC(=O)c2ccc(CNC(=O)c3cnc4ccccn34)cc2)C1 (stereo partly drawn) | cell-free assay, competition with immobilised ligand | 0.1 µM | 100 |
| F[C@@H]1CCN(c2nccc(-c3cnn4ncccc34)n2)C1 | binding | 1 µM | 100 |
| COc1ncc2cc3ccccc3nc2c1C#N | cell-free assay, competition with immobilised ligand | 5 µM | 100 |
| COc1ccnn2ncc(-c3ccnc(N(C)C)n3)c12 | binding | 1 µM | 100 |
| CNC(=O)[C@@H]1CC[C@@H](n2c(-c3ccc4cnccc4c3)nc3ccc(C(=O)NCc4cccc(C(N)=O)c4)cc32)C1 | binding, competition with immobilised ligand | 1 µM | 100 |
| Cc1cnn2ncc(-c3ccnc(N(C)C)n3)c2c1 | binding | 1 µM | 100 |
| CC(=O)N1CCC(c2ccc(C(=O)NC3=NCCN3)cc2C(F)(F)F)CC1 | cell-free assay, competition with immobilised ligand | 1 µM | 100 |
| N[C@H]1CCN(c2nccc(-c3cnn4ncccc34)n2)C1 | binding | 1 µM | 86 |
| c1cncc(-c2cccc(Nc3nccc(NC4CCCCC4)n3)c2)c1 | binding, competition with immobilised ligand | 10 µM | 64 |
